# Compounds with a hit are over-represented: about 2.1% of the library has one in this group of screens.
# CXCR6 block: blocks human CXCR6 beta-arrestin recruitment | O00574 | CHO-K1 PathHunter CXCR6 beta-arrestin, luminescence | inhibition, % at 20 µM | 360,000 compounds, 0.36% hits | AID 602244; in the data active = inhibition above about 34%, passing the limit was not always enough;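 note: antagonist mode with CXCL16 agonist at 10 nM final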
# HTR2A ag: activates the mouse 5-HT2A serotonin receptor. P35363. CHO-K1 mHTR2A beta-arrestin complementation, luminescence; percent of 30 µM serotonin response. activation, % at 7.6 µM. 360,000 compounds, 0.66% hits;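 active = activation above a run cutoff, the mean activation of all tested compounds plus 3 SD, cut at about 14% in these data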
# EBI2 block: antagonists of human EBI2 receptor. inhibition, % at 5 µM. 360,000 compounds, 0.81% hits. P32249. EBI2 beta-arrestin recruitment, luminescence, 7a,25-OHC stimulated; in the data active = inhibition above about 38%;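 note: enzyme fragment complementation signal reports receptor beta-arrestin coupling in cells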
# CCR6 antag: CCR6 (human) receptor antagonism | P51684 | CHO-K1 CCR6 PathHunter beta-arrestin, luminescence, CCL20-stimulated | inhibition, % at 20 µM | 340,000 compounds, 0.49% hits;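 active = compounds whose inhibition of the agonist-driven luminescence signal at 20 µM reaches about 50%, limit read from the data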;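 note: cells stimulated with CCL20 at 14 nM final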
# APJ ag: APJ receptor agonism. 330,000 compounds, 0.11% hits. CHO-K1 APJ PathHunter beta-arrestin, luminescence; 0% DMSO wells, 100% apelin. activation, % at 20 µM. P35414;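 active = activation more than six SD over the plate average, tested at 20 µM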
# Target sequence (P35414 whole entry, looked up): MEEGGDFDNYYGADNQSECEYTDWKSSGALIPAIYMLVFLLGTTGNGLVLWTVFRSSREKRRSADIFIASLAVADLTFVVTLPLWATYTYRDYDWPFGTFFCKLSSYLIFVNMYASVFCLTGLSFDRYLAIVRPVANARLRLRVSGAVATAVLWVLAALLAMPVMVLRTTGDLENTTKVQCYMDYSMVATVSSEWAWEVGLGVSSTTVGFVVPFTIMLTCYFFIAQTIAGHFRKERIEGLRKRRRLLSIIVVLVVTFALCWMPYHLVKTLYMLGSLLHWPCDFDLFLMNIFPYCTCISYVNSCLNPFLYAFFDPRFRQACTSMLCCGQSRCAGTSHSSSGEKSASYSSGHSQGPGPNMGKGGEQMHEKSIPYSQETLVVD
#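 Assay system: CHO-K1 cells stably expressing ProLink-tagged human APJ and arrestin–beta-gal acceptor. Compound dosing: 20 µM single point, 1% DMSO. Times: 16-18 h seeding, 90 min dark compound exposure, 60 min detection. Detection: beta-gal luminescence. Evaluation: APJ–arrestin association signal. Controls: negative DMSO alone, positive Apelin-13 at 10 nM.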
# APJ antag: antagonists of human APJ apelin receptor. CHO-K1 APJ beta-arrestin complementation, luminescence. inhibition, % at 20 µM. 330,000 compounds, 0.32% hits. P35414;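 active = inhibition above about 40% at 20 µM, limit read from the data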;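 note: cells challenged with 10 nM apelin-13 agonist together with compound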
# MOR ag counter: counter-screen for mouse HTR2A agonists: human mu opioid receptor agonists; activation, % at 9.3 µM; U2OS OPRM1 beta-arrestin PathHunter, luminescence; DMSO 0%, DAMGO 9.3 µM 100%; 2,300 compounds, 5.3% hits; shares compounds with HTR2A ag;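 active = mean activation above the mean of DMSO-only wells plus 3 SD, cut at about 0.5% in these data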
# m5-HT2A ag conf: confirmation of mouse HTR2A serotonin receptor agonists; activation, % at 7.6 µM; 2,300 compounds, 19% hits; shares compounds with HTR2A ag; CHO-K1 PathHunter beta-arrestin recruitment, luminescence; DMSO 0%, 30 µM serotonin 100%;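 active = mean activation across triplicates above the hit threshold derived in the original primary screen, cut at about 15% in these data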
# A number is an active result; . = inactive; / = no result given.
SMILES,CXCR6 block,HTR2A ag,EBI2 block,CCR6 antag,APJ ag,APJ antag,MOR ag counter,m5-HT2A ag conf
C=CCN1CCc2c(cc(O)c(O)c2Br)[C@@H](c2ccccc2)C1,.,61,.,.,.,.,.,141
CCOc1ccccc1N1CCN(Cc2ccc(Br)s2)CC1,.,48,.,.,.,.,.,26
C=CCNC(=O)C1CC1(c1cccc(C)c1)c1cccc(C)c1 (centres undefined),.,.,.,.,.,.,/,/
Cc1ccc2nc(-c3ccc(NC(=O)CN4CCN(C(=O)c5ccco5)CC4)cc3)sc2c1,.,15,.,.,.,.,.,60
CCOC(=O)c1sc2nc(C)nc(NCc3ccc(Cl)cc3)c2c1C,.,.,.,.,.,.,/,/
O=c1[nH]c(=O)n(Cc2ccc(Oc3ccccc3)cc2)cc1Br,.,.,.,/,.,.,/,/
CCN(CC)CCNC(=O)c1ccc(NC(=O)c2ccc(Cl)c(S(=O)(=O)N3CCCCCC3)c2)cc1,.,.,.,.,.,.,/,/
CN(C)/C=C1/C(=O)N(c2ccc([N+](=O)[O-])cc2)N=C1c1ccccc1,/,/,/,/,.,.,/,/
Cc1ccc(-c2csc(NC(=O)C3CSC4(C)CCC(=O)N34)n2)cc1 (centres undefined),.,.,.,.,.,.,/,/
CCOc1ccc(NC(=S)/C(=C(\[O-])c2ccc(C)c([N+](=O)[O-])c2)[n+]2ccccc2)cc1,.,.,.,.,.,.,/,/
O=C(O)CCC(=O)N1CCc2cc(S(=O)(=O)N3CCN(c4ccc(F)cc4)CC3)ccc21,.,14.8,.,.,.,.,.,.
COc1ccc(OCCN2CCN(S(=O)(=O)c3ccccc3C#N)CC2)cc1,.,.,.,.,.,.,/,/
CCN(C(=O)c1ccc(NC(=O)Cc2ccccc2)cc1)c1ccccc1,.,.,.,.,.,.,/,/
CN(C(=O)CN1C(=O)NC2(CCc3ccccc32)C1=O)C1CCS(=O)(=O)C1 (centres undefined),.,18,.,.,.,.,.,.
Cc1cccc(-c2cc3c(nn2)-c2ccccc2C3=O)c1,.,.,.,.,.,.,/,/
O=C(CCS(=O)(=O)c1ccc(F)cc1)Nc1nc(-c2ccccn2)cs1,.,.,.,.,.,.,/,/
Cc1cc(=O)n(C)c(=O)n1CCCCCCN1CCCC1,.,.,.,.,.,.,/,/
COc1ccccc1C(OC(=O)c1cccs1)C(=O)NCc1ccco1 (centres undefined),.,.,.,.,.,.,/,/
CCOC(=O)C1=CC[C@@H](c2ccccc2C(F)(F)F)N(S(=O)(=O)c2ccc(C)cc2)[C@H]1c1ccc(C#N)cc1,.,17,.,/,/,/,.,.
COc1ccc(CNC(=O)OCCN2CCN(Cc3ccccc3)CCC2=O)cc1,.,.,.,.,.,.,/,/
Cc1ccc(CNC(=O)CN2C(=O)NC3(CCCC3)C2=O)cc1,.,.,.,.,.,.,/,/
COc1cccc(C(=O)Nc2nnc(C(C)C)s2)c1,.,21.6,.,.,.,.,.,.
COCc1c(C(=O)Nc2nnc(C3CC3)s2)oc2ccccc12,.,.,.,/,/,/,/,/
Cc1cccc(C)c1NC(=O)CN(C)C(=O)CC1OC(=O)c2ccccc21 (centres undefined),.,18,.,.,.,.,.,.
CCOc1cc(-c2c(C)c(C)nc(N)c2C#N)ccc1O,.,15,.,.,.,.,.,24
SMILES,CXCR6 block,HTR2A ag,EBI2 block,CCR6 antag,APJ ag,APJ antag,MOR ag counter,m5-HT2A ag conf
O=C(CSc1nnnn1-c1ccccc1)N1N=CCC1c1ccccc1 (centres undefined),.,.,.,.,.,.,/,/
CCOC(=O)N1CCN(C(=O)CNC(=O)c2ccc(Br)cc2)CC1,.,.,.,.,.,.,/,/
O=C(CBr)N1CCc2ccccc2C(c2ccccc2)C1 (centres undefined),.,.,.,.,.,.,/,/
CC(C)Sc1cc(N2CCOCC2)nc(-c2ccc(Cl)cc2)n1,.,14,.,.,.,.,.,.
COc1ccccc1C(=O)NCCN1CCN(c2ccccc2)CC1,.,15,.,.,.,.,.,70
Cc1ccc(C(C)C)c(OCC(=O)N2CCOCC2)c1,.,.,.,.,.,.,/,/
O=C(c1cc2nc(-c3ccco3)cc(C(F)(F)F)n2n1)N1CCCc2ccccc21,.,22.7,.,.,.,.,.,.
O=C(O)C1C2CCC(C2)C1C(=O)NCCc1cccc(Cl)c1 (centres undefined),.,24.4,.,.,.,.,.,.
c1ccc(N2CCN(c3nnc(Cc4cccnc4)c4ccccc34)CC2)nc1,.,17,.,.,.,.,.,.
Cc1cc(C)c(S(=O)(=O)/N=C2\C=C(Nc3ccc(C(=O)O)cc3)C(=O)c3ccccc32)c(C)c1,.,.,.,/,.,.,/,/
Cc1[nH]c2ccccc2c1NC(=O)CN1CCN(C(=O)c2ccco2)CC1,.,22,.,.,.,.,.,81
COCCOC(=O)c1c(NC(=O)CN2CCOCC2)sc(C(N)=O)c1C,.,.,.,.,.,.,/,/
C=CCn1c(SCC(=O)Nc2ccc(-c3nc4ccc(C)cc4s3)cc2)nnc1-c1ccccc1,.,.,.,.,/,/,/,/
C[C@H](CO)N1C[C@H](C)[C@H](CN(C)S(=O)(=O)c2ccccc2)OCc2ccccc2-c2c(n(C)c3ccccc23)C1=O,.,.,.,/,/,/,/,/
COc1cc(C(=O)O)ccc1O,.,28,.,.,.,.,.,.
CN1CCN(NC(=O)Nc2ccc(F)cc2)CC1,.,15,.,.,.,.,.,.
CCS(=O)(=O)c1nc(S(=O)(=O)c2ccc(C)cc2)c(N2CCCCCC2)s1,.,15,.,/,/,/,.,.
CCn1nc(NC(=O)CC(C)C)c2cc3ccc(C)cc3nc21,.,14,.,.,.,.,.,.
CN(CC(=O)Nc1c(Cl)cccc1Cl)CC(=O)N1CCc2ccccc21,.,.,.,/,/,/,/,/
CCN(Cc1ccccc1)C(=O)Cn1cc(S(=O)(=O)NC)c(S(=O)(=O)NC)c1,.,16,.,.,.,.,.,.
CN1C(=O)CC(Sc2ncccc2C(=O)O)C1=O (centres undefined),.,15,.,.,.,.,.,.
O=Nc1c(O)n(Cc2cccc(C(F)(F)F)c2)c2ccccc12,.,16,.,.,.,.,0.7,.
